Measurements published in paper PMC10092158 (The British Journal of Dermatology, 2022).
Entries after “also recorded” stand apart in the source; their conditions may differ.

Experiments:
Format in all cases: in vivo, human
[1] = test system: participants with mild‐to‐moderate AD
Outline: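 Adults and children with mild-to-moderate AD (IGA 2–3, 2–20% BSA, EASI 3–21) were randomized equally to eight arms for 6 weeks. QD arms were vehicle, 0·1% (1 mg g–1), 0·3%, 1·0% or 3·0% cream; BID arms were vehicle, 0·3% or 1%. Application was to all affected areas except hair-bearing scalp. Read-outs were POEM at weeks 1, 2 and 6 and weekly PP-NRS averages, analysed by ANCOVA or MMRM.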

[2] = test system: participants with mild‐to‐moderate AD; assay: Phase IIb study: safety and tolerability
Outline: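 Safety data came from randomized participants treated for 6 weeks with vehicle or cream (QD 0·1–3·0%, or BID 0·3%/1%). Measures were treatment-emergent adverse events coded by System Organ Class, discontinuations due to TEAEs, vital signs, laboratory tests (haematology, creatine kinase, liver function) and ECGs. All were summarized descriptively.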

[3] = Phase IIb study: plasma concentrations of brepocitinib; settings: topical cream, all dose groups; lower limit of quantification 0·200 ng mL^–1
Outline: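 Blood was drawn pre-dose at baseline and at weeks 1, 2, 3, 4 and 6, each at the same interval after application, during 6 weeks of topical cream given QD (0·1–3·0%) or BID (0·3%, 1%). Plasma brepocitinib was quantified against an LLOQ of 0·200 ng mL–1 and summarized as median concentration per dose group.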

Cn1cc(Nc2nccc(N3C[C@H]4CC[C@@H](C3)N4C(=O)[C@@H]3CC3(F)F)n2)cn1 [brepocitinib]
Percentage change from baseline in EASI score compared with respective vehicle ([1]; 1% QD, 3% QD and 1% BID groups, week 1 and all subsequent time points): significantly greater percentage changes from baseline in EASI score
Onset of clinically relevant reductions in pruritus ([1]; 24 h after the first administration): as early as day 2
Change from baseline in POEM at week 6 vs. vehicle ([1]; all brepocitinib groups): significantly different from vehicle
Discontinued from study due to TEAE, participants ([2]; 0·1% QD (N = 37)): 2 (5·4) n (%)
Nasopharyngitis (TEAE), participants ([2]; 0·1% QD (N = 37)): 2 (5·4) n (%)
Severe TEAEs, participants ([2]; 0·1% QD (N = 37)): 0 n (%)
TEAEs, all causalities, participants ([2]; 0·1% QD (N = 37)): 17 (45·9) n (%)
Treatment‐emergent SAEs, participants ([2]; 0·1% QD (N = 37)): 0 n (%)
Worsening of AD (TEAE), participants ([2]; 0·1% QD (N = 37)): 3 (8·1) n (%)
Cases of creatine kinase elevation (≥ 2–3× the upper limit of normal) ([2]; 0·1% QD and 0·3% QD groups, not deemed treatment‐related): one participant each
Discontinued from study due to TEAE, participants ([2]; 0·3% BID (N = 36)): 1 (2·8) n (%)
Nasopharyngitis (TEAE), participants ([2]; 0·3% BID (N = 36)): 2 (5·6) n (%)
Severe TEAEs, participants ([2]; 0·3% BID (N = 36)): 1 (2·8) n (%)
TEAEs, all causalities, participants ([2]; 0·3% BID (N = 36)): 9 (25·0) n (%)
Treatment‐emergent SAEs, participants ([2]; 0·3% BID (N = 36)): 0 n (%)
Worsening of AD (TEAE), participants ([2]; 0·3% BID (N = 36)): 0 n (%)
Discontinued from study due to TEAE, participants ([2]; 0·3% QD (N = 36)): 1 (2·8) n (%)
Nasopharyngitis (TEAE), participants ([2]; 0·3% QD (N = 36)): 2 (5·6) n (%)
Severe TEAEs, participants ([2]; 0·3% QD (N = 36)): 0 n (%)
TEAEs, all causalities, participants ([2]; 0·3% QD (N = 36)): 11 (30·6) n (%)
Treatment‐emergent SAEs, participants ([2]; 0·3% QD (N = 36)): 0 n (%)
Worsening of AD (TEAE), participants ([2]; 0·3% QD (N = 36)): 1 (2·8) n (%)
Discontinued from study due to TEAE, participants ([2]; 1.0% QD (N = 37)): 2 (5·4) n (%)
Nasopharyngitis (TEAE), participants ([2]; 1.0% QD (N = 37)): 3 (8·1) n (%)
Severe TEAEs, participants ([2]; 1.0% QD (N = 37)): 0 n (%)
TEAEs, all causalities, participants ([2]; 1.0% QD (N = 37)): 12 (32·4) n (%)
Treatment‐emergent SAEs, participants ([2]; 1.0% QD (N = 37)): 0 n (%)
Worsening of AD (TEAE), participants ([2]; 1.0% QD (N = 37)): 0 n (%)
Discontinued from study due to TEAE, participants ([2]; 1·0% BID (N = 37)): 0 n (%)
Nasopharyngitis (TEAE), participants ([2]; 1·0% BID (N = 37)): 2 (5·4) n (%)
Severe TEAEs, participants ([2]; 1·0% BID (N = 37)): 0 n (%)
TEAEs, all causalities, participants ([2]; 1·0% BID (N = 37)): 14 (37·8) n (%)
Treatment‐emergent SAEs, participants ([2]; 1·0% BID (N = 37)): 0 n (%)
Worsening of AD (TEAE), participants ([2]; 1·0% BID (N = 37)): 2 (5·4) n (%)
Discontinued from study due to TEAE, participants ([2]; 3·0% QD (N = 36)): 2 (5·6) n (%)
Nasopharyngitis (TEAE), participants ([2]; 3·0% QD (N = 36)): 4 (11·1) n (%)
Severe TEAEs, participants ([2]; 3·0% QD (N = 36)): 0 n (%)
TEAEs, all causalities, participants ([2]; 3·0% QD (N = 36)): 10 (27·8) n (%)
Treatment‐emergent SAEs, participants ([2]; 3·0% QD (N = 36)): 0 n (%)
Worsening of AD (TEAE), participants ([2]; 3·0% QD (N = 36)): 1 (2·8) n (%)
Discontinuations due to TEAEs in SOC skin and subcutaneous tissue disorders ([2]; all brepocitinib groups together): 4 n
Trends in haemoglobin, platelet, lymphocyte or neutrophil counts or creatine kinase levels ([2]; all groups): no clinically significant trends
Serious AEs or deaths ([2]; all groups, 6 weeks treatment): no serious AEs or deaths; also recorded: no serious TEAEs or deaths
Plasma brepocitinib concentrations [3]: low and highly variable
